Measured values of several laboratories.

C=CC(=O)Nc1cc(Nc2nccc(-c3cn(C)c4ccccc34)n2)c(OC)cc1N(C)CCN(C)C — IC50 (PC-9; cell growth or viability; MTS; 72 h): 1.44 µM
Cc1c(C(=O)O)ccc2c3n(nc12)[C@@H]1[C@H](C3)N(CC2CC2)[C@@]2(C(=O)Nc3cc(Cl)ccc32)[C@H]1c1cccc(Cl)c1F — IC50 (SK-OV-3; cell growth or viability; ATP luminescence): > 50 µM
COc1ccc(-c2cc(-c3cccc(Br)c3)c3c(=O)n(C)c(=O)n(C)c3n2)cc1 — IC50 (HCT-116; cell growth or viability; MTT; 48 h): 7.88 µM
COc1cc2c3c(n(CCCN4CCOCC4)c(=O)c2cc1OC)-c1nc2c(cc1C3=O)OCO2 — IC50 (Raji; cell growth or viability; MTS; 72 h): 0.374 µM
COc1ccc(-c2cc(-c3ccccc3Cl)c3c(=O)n(C)c(=O)n(C)c3n2)cc1 — IC50 (HCT-116; cell growth or viability; MTT; 48 h): 14.1 µM
Nc1n[nH]c2nc(-c3cccc(O)c3)cc(-c3cc4cc(Cl)ccc4nc3N3CCOCC3)c12 — IC50 (NFS-60; cell growth or viability; MTT; 72 h): 0.16 µM
NCCC(=O)NCc1ccccc1 — IC50 (DH82; PGE2 release; inhibitor; ELISA; 24 h; LPS-stimulated): 122 µM
CCNCCCn1c2c(c3cc(OC)c(OC)cc3c1=O)C(=O)c1cc3c(nc1-2)OCO3 — IC50 (Raji; cell growth or viability; MTS; 72 h): 0.125 µM
O=C(CCNNC(=O)c1ccncc1)NCc1ccccc1 — IC50 (DH82; NO release; inhibitor; Griess; 24 h; LPS-stimulated): > 200 µM
CC1(C)CCC(CN2CCN(c3ccc(C(=O)NS(=O)(=O)c4ccc(NCC5CCOCC5)c([N+](=O)[O-])c4)c(Oc4cnc5[nH]ccc5c4)c3)CC2)=C(c2ccc(Cl)cc2)C1 — IC50 (DOHH-2; cell growth or viability; ATP luminescence; 48 h): 0.077 µM
C=C(F)C(=O)N1CCN(c2nc(OC[C@@H]3CCCN3C)nc3c2CCN(c2cccc4cccc(Cl)c24)C3)C[C@@H]1CC#N — IC50 (AGS; cell growth or viability; ATP luminescence; 3D culture): > 1 µM
COCCC(=O)NCc1ccccc1 — IC50 (DH82; PGE2 release; inhibitor; ELISA; 24 h; LPS-stimulated): 126 µM
Nc1n[nH]c2nc(-c3cccc(O)c3)cc(-c3cc4ccccc4nc3N3CCOCC3)c12 — IC50 (NFS-60; cell growth or viability; MTT; 72 h): 0.0641 µM
NC(=O)c1ccncc1 — IC50 (DH82; NO release; inhibitor; Griess; 24 h; LPS-stimulated): > 200 µM
CCCOc1nc(-c2cccc(O)c2)cc(-c2cc3ccccc3nc2N2CCOCC2)c1C#N — IC50 (NFS-60; cell growth or viability; MTT; 72 h): 0.151 µM
Cc1nc2cccc(N)c2c(=O)n1C1CCC(=O)NC1=O (stereo not drawn) — IC50 (NCI-H929; cell growth or viability; CCK-8; 96 h): < 0.33 µM
CCCOc1nc(-c2cccc(O)c2)cc(-c2cc3cc(Cl)ccc3nc2N2CCOCC2)c1C#N — IC50 (NFS-60; cell growth or viability; MTT; 72 h): 0.244 µM
O=C(CCO)NCc1ccccc1 — IC50 (DH82; PGE2 release; inhibitor; ELISA; 24 h; LPS-stimulated): 49.4 µM
